From ChEMBL document CHEMBL2177069, “Novel peptidomimetic compounds containing redox active chalcogens and quinones as potential anticancer agents” (Eur J Med Chem, 2012) come the findings set out here.

The structures appear in SMILES notation. Active and inactive are the calls of the source. No cut-off for these calls is given here.

The subject of data set [1] is Saccharomyces cerevisiae. Briefly: Growth inhibition of SOD1-deficient Saccharomyces cerevisiae YJR104C mutant at 20 ug/disc after 24 to 48 hrs by agar diffusion assay. Format: functional. The note with it: read-out: DIZ. The gist of the method:
(§1)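 S. cerevisiae deletion mutants or wild type grown on YPD, seeded into liquid agar medium at an optical density of 0.1. 6 mm paper discs soaked with methanolic compound solution were placed on the plates and incubated at 30 °C. Growth was checked after 1 and 2 days, and the inhibition zone diameter was recorded in mm.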
On the technique in general: Agar diffusion results depend on both activity and mobility in agar.

For data set [2], the system named is MCF7. Briefly: Induction of oxidative stress in human MCF7 cells assessed as decrease in GSH level at 5 uM after 1 hr by DTNB assay relative to control. Format: functional. More on the design: scale not given: the % may be the effect or the level left. The gist of the method:
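MCF-7 cells (10^6) were treated for 1 h at 37 °C, trypsinized, and washed twice with cold PBS. GSH was extracted with chilled 5% metaphosphoric acid at 4 °C for 2 h, then the lysate was centrifuged. Supernatant was mixed with 0.2 M sodium phosphate pH 8.0 and 0.04 mM DTNB for 10 min at room temperature. Absorbance was read at 412 nm against a reagent blank, and GSH was quantified from a standard curve.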

The test system of data set [3] is HUVEC. Briefly: Induction of oxidative stress in human HUVEC cells assessed as increase in superoxide free radical production after 1 hr by DHE-based by fluorescence spectrophotometric analysis. Format: cell-based. The gist of the method: (§2)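 Cells were seeded at 10^5 per well and given graded compound concentrations for 1 h. They were then loaded with DHE or DCF probe for 30 min in the dark. Fluorescence was read immediately: DHE ex 540/em 600 nm; DCF ex 485/em 528 nm. Results were expressed as arbitrary units per 10^5 cells.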

In data set [4] the test system is Saccharomyces cerevisiae. Briefly: Growth inhibition of POS5-deficient Saccharomyces cerevisiae YPL188W mutant at 20 ug/disc after 24 to 48 hrs by agar diffusion assay. The settings on record: read-out: DIZ. It is filed as functional. A digest of the protocol: as §1
For data set [5], the system named is MCF7. Briefly: Cytotoxicity against human MCF7 cells after 24 hrs by MTT assay. It is filed as functional, cell-based. The note with it: MCF7, 24 h. The gist of the method:
(§3)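 MTT assay. Cells were seeded at 50,000 cells/mL in medium with 10% fetal calf serum and grown for two days at 37 °C, 10% CO2. Serial dilutions of compound were then added for 24 h. MTT was added (final 0.5 mg/mL) for 2 h, and the formazan was pelleted, washed, dissolved in isopropanol with 0.4% HCl and read at 590 nm. IC50 is the concentration giving 50% of untreated-control absorbance, taken from dose-response curves; mean of two parallel experiments.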
On the technique in general: Tetrazolium assays rely on reduction of a dye to a coloured formazan, in cell work by metabolically active cells.

Data set [6] deals with Saccharomyces cerevisiae. Briefly: Growth inhibition of COX17-deficient Saccharomyces cerevisiae YLL009C mutant at 20 ug/disc after 24 to 48 hrs by agar diffusion assay. It is filed as functional. The settings on record: read-out: DIZ. A digest of the protocol:
as §1

Data set [7] relates to MCF7. Briefly: Induction of Cell cycle arrest in human MCF7 cells assessed as G0/1 phase cells at IC50 concentration after 24 hrs by PI-staining based flow cytometric analysis (reference value: 68%). It is filed as functional. The gist of the method: (§4)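 MCF-7 cells (10^6) were treated for 24 h, with methanol as the vehicle control. Cells were fixed in cold 70% methanol at 4 °C for one day, washed with PBS, and permeabilized with 0.1% saponin in PBS. They were stained with propidium iodide plus RNase for 30 min. DNA content was read by flow cytometry, giving percentages of cells per cell-cycle phase.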
(Flow cytometry measures light scatter and fluorescence of single cells or particles in a stream.)

Data set [8] relates to A-431. Briefly: Cytotoxicity against human A431 cells after 24 hrs by MTT assay. The note with it: A-431, 24 h. It is filed as functional, cell-based. The gist of the method: as §3
The subject of data set [9] is Saccharomyces cerevisiae. Briefly: Growth inhibition of UFD2-deficient Saccharomyces cerevisiae YDL190C mutant at 20 ug/disc after 24 to 48 hrs by agar diffusion assay. The note with it: read-out: DIZ. Format: functional. The gist of the method:
as §1

Data set [10] deals with A-431. Briefly: Induction of oxidative stress in human A431 cells assessed as increase in hydrogen peroxide free radical production after 1 hr by DCF-based fluorescence spectrophotometric analysis. It is filed as functional, cell-based. The gist of the method:
as §2

Data set [11] has as its system Saccharomyces cerevisiae. Briefly: Growth inhibition of PST2-deficient Saccharomyces cerevisiae YDR032C mutant at 20 ug/disc 24 to 48 hrs by agar diffusion assay. Format: functional. The note with it: read-out: DIZ. The gist of the method:
as §1

The subject of data set [12] is Saccharomyces cerevisiae. Briefly: Growth inhibition of WSC4-deficient Saccharomyces cerevisiae YHL028W mutant at 20 ug/disc 24 to 48 hrs by agar diffusion assay. It is filed as functional. The note with it: read-out: DIZ. A digest of the protocol:
as §1

Data set [13] deals with Saccharomyces cerevisiae. Briefly: Growth inhibition of RCK1-deficient Saccharomyces cerevisiae YGL158W mutant at 20 ug/disc after 24 to 48 hrs by agar diffusion assay. Format: functional. The note with it: read-out: DIZ. The gist of the method: as §1
For data set [14], the system named is Saccharomyces cerevisiae. Briefly: Growth inhibition of wild type Saccharomyces cerevisiae BY4741 at 20 ug/disc after 24 to 48 hrs by agar diffusion assay. It is filed as functional. The settings on record: read-out: DIZ. A digest of the protocol: as §1
Data set [15] has as its system Saccharomyces cerevisiae. Briefly: Growth inhibition of GTT2-deficient Saccharomyces cerevisiae YLL060C mutant at 20 ug/disc after 24 to 48 hrs by agar diffusion assay. Format: functional. The settings on record: read-out: DIZ. A digest of the protocol: as §1
For data set [16], the system named is MCF7. Briefly: Induction of Cell cycle arrest in human MCF7 cells assessed as S phase cells at IC50 concentration after 24 hrs by PI-staining based flow cytometric analysis (reference value: 19%). It is filed as functional. A digest of the protocol: as §4
The subject of data set [17] is Saccharomyces cerevisiae. Briefly: Growth inhibition of GSH2-deficient Saccharomyces cerevisiae YOL049W mutant at 20 ug/disc after 24 to 48 hrs by agar diffusion assay. Format: functional. The note with it: read-out: DIZ. The gist of the method:
as §1

Data set [18] concerns HUVEC. Briefly: Cytotoxicity against human HUVEC cells after 24 hrs by MTT assay. Format: cell-based. The gist of the method: as §3
Data set [19] is described as follows: Cytotoxicity against human PHF cells after 24 hrs by MTT assay. Format: cell-based. A digest of the protocol: as §3
The subject of data set [20] is Saccharomyces cerevisiae. Briefly: Growth inhibition of SOD2-deficient Saccharomyces cerevisiae YHR008C mutant at 20 ug/disc 24 to 48 hrs by agar diffusion assay. Format: functional. The note with it: read-out: DIZ. The gist of the method: as §1
Data set [21] deals with HUVEC. Briefly: Induction of oxidative stress in human HUVEC cells assessed as increase in hydrogen peroxide free radical production after 1 hr by DCF-based fluorescence spectrophotometric analysis. Format: cell-based. The gist of the method: as §2
Data set [22] has as its system A498. Briefly: Cytotoxicity against human A498 cells after 24 hrs by MTT assay. It is filed as functional, cell-based. The note with it: A498, 24 h. A digest of the protocol: as §3
The subject of data set [23] is MCF7. Briefly: Induction of Cell cycle arrest in human MCF7 cells assessed as G2/M phase cells at IC50 concentration after 24 hrs by PI-staining based flow cytometric analysis (reference value: 13%). It is filed as functional. A digest of the protocol: as §4

One may read the IC50 as the concentration at which inhibition is half-maximal. Regarding `CC1=C([Se]CC(OC(=O)[C@@H](CSSC(C)(C)C)NC(=O)OC(C)(C)C)C(=O)NC(C)(C)C)C(=O)c2ccccc2C1=O` (some centres not stated), the zone of inhibition at 20 µg/disc in data set [1] came out at 21 mm; in data set [4], 11 mm; in data set [6] it was 14 mm; in [9] it was 0 mm; in data set [11], 11 mm; in data set [12], 20 mm. In addition, the zone of inhibition at 20 µg/disc in data set [13] amounted to 14 mm; in data set [14], 0 mm; in [15] it was 20 mm; in data set [17] it was 14 mm; in data set [20], 18 mm. Also, the Activity in data set [2] was 46%; in data set [3], “Non-toxic”; in [7] it was 95%; in data set [16], 3.9%; in data set [21], “Non-toxic”; in [23], 1.6%. Also, the IC50 in data set [5] amounted to 3 µM; in data set [8] it was 2 µM; in [18] it was 2 µM; in data set [19], 4 µM; in data set [22], 5 µM. The outcome in data set [10] was Active.

In the case of `CC1=C(SCCC(=O)OC(C[Se]C2=C(C)C(=O)c3ccccc3C2=O)C(=O)NC(C)(C)C)C(=O)c2ccccc2C1=O` (configuration not stated), the 50% inhibitory concentration (IC50) stood at 3 µM in data set [5], 1 µM in [8], 1 µM in data set [18] and 3 µM in data set [22].

For `CC1=C([Se]CC(OC(=O)c2ccc(-c3c4nc(c(-c5ccccc5)c5ccc([nH]5)c(-c5ccccc5)c5nc(c(-c6ccccc6)c6ccc3[nH]6)C=C5)C=C4)cc2)C(=O)NC(C)(C)C)C(=O)c2ccccc2C1=O` (configuration not stated), the IC50 in data set [5], in data set [8], in data set [18], in data set [19] and in data set [22] was greater than 100 µM each time.

For `CC(C)(C)NC(=O)COC(=O)c1ccc(-c2c3nc(c(-c4ccccc4)c4ccc([nH]4)c(-c4ccccc4)c4nc(c(-c5ccccc5)c5ccc2[nH]5)C=C4)C=C3)cc1`, the concentration for half-maximal inhibition (IC50) in data set [5], in data set [8], in data set [18], in data set [19] and in data set [22] was greater than 100 µM throughout.
